Experimental data published in the RNAGym collection of RNA variant scans (doi:10.1038/s41586-018-0170-7).

B1: tRNA (parent)
chain: GUUCCGUUGGCGUAAUGGUAACGCGUCUCCCUCCUAAGGAGAAGACUGCGGGUUCGAGUCCCGUACGGAACG

Variants of: B1
Experiment: yeast fitness, log relative to wild type (ln ratio); higher = fitter; tRNA-Arg(CCU), competitive growth, 37 C, 1 M NaCl
Outline: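 A combinatorial tRNA-Arg(CCU) variant library was carried on a HIS3 centromeric plasmid in BY4742 lacking the chromosomal gene, from two independent transformations. Pools grew 4 generations in SC-HIS at 30 °C, then ~6.5 generations (~26.5 h) in SC-HIS 1M NaCl at 37 °C, with three outputs per input. Variants were counted by 125 bp paired-end Illumina sequencing. Fitness is ln of each genotype's generations (OD-scaled log2 output/input frequency, inverse-variance weighted across replicates) over the wild-type's.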

Variant | yeast fitness (ln)
U2C C27U C46U | -0.0168
U2C C27U A43C C46U C71U | -0.0612
U2C G6A A43C A70U | -0.0469
U2C G6A A43C A70G | -0.231
U2C C27U A70U C71U | -0.104
U2C C46U C66A A69G A70G | -0.0391
U2C G6A A43C C46U C66A A70G | -0.123
U2C G6A A43C C46U C66A A70U | -0.0148
U2C C27U A43C A70U | -0.152
U2C C27U A43C A70G | -0.0248
G1A U2G G6U C71U | -0.196
U2C C46U A70U C71U | -0.0871
U2C C27U A43C C46U C66A A70U C71U | -0.269
U2C C27U A43C C46U A70U C71U | -0.0649
U2C C27U A43C C66A A69G A70G C71U | -0.328
U2C A43C C46U C66A | 0.0909
U2C A43C C46U C66U | -0.0687
U2C C27U A43C C71U | -0.0796
U2C A69G A70U | -0.117
U2C A69G A70G | -0.0175
U2C C27U C66A A70G | -0.105

Variant | yeast fitness (ln)
U2C C27U C66A A70U | -0.0861
G1A U2G G6U C66U A70U | -0.211
G1A U2G G6U C66U A70G | -0.199
U2C C27U A43C C46U C66U A69G A70U C71U | -0.46
U2C C27U C66A C71U | -0.146
U2C G6A A43C C46U C66U A70U C71U | -0.199
U2C A43C C46U A69G A70G | -0.0147
U2C A43C C46U A69G A70U | -0.144
U2C C27U A43C C66A A69G A70U C71U | -0.443
U2C G6A A43C C46U A69G A70U C71U | -0.399
U2C G6A A43C A69G C71U | -0.179
U2C A43C A70G | -0.00562
U2C A43C A70U | -0.0907
U2C C27U C46U C66A | -0.143
U2C C27U C46U C66U | -0.0297
U2C A43C C71U | -0.168
G1A U2G G6U C46U C66U A70U C71U | -0.722
G1A U2G G6U C66A A69G A70U C71U | -0.335
U2C C27U A70G C71U | -0.0321
U2C C27U A43C A69G A70U | -0.136
U2C C27U A43C A69G A70G | -0.0551

Variant | yeast fitness (ln)
U2C C27U A43C A69G | -0.0976
U2C G6A A43C A69G A70G C71U | -0.153
U2C G6A A43C A70G C71U | -0.129
U2C C27U A43C C46U A69G A70U C71U | -0.307
U2C G6A A43C C46U C66A A70U C71U | -0.0318
U2C A43C C46U C66A A70G C71U | -0.0245
G1A U2G G6U C46U C66U A70U | -0.184
U2C A43C C46U C66U A69G C71U | -0.25
U2C G6A A43C C66U A69G A70U C71U | -0.366
G1A U2G G6U C66A A69G A70U | -0.293
U2C A43C C46U A69G C71U | -0.0944
U2C A43C C46U A69G | -0.182
U2C G6A A43C C46U A70G C71U | -0.112
U2C C46U C66A C71U | -0.0793
U2C C66A A70U C71U | -0.0799
U2C C27U A43C C46U C66A A69G C71U | -0.41
U2C C27U A43C C46U C66U A70U C71U | -0.324
G1A U2G G6U C66U C71U | -0.249
U2C C27U A43C C66U A69G A70G C71U | -0.288
U2C A43C C66U A70G C71U | -0.346
U2C C27U C66U A70G | -0.0659

Variant | yeast fitness (ln)
U2C C27U C66U A70U | -0.113
G1A U2G G6U C66A A70U C71U | -0.0122
U2C C27U A43C C66U A70G C71U | -0.207
U2C A43C C46U C66U A70U C71U | -0.198
U2C C27U A43C C66A | -0.155
U2C C27U A43C C66U | -0.15
U2C A43C A69G A70G | -0.0256
U2C A43C A69G A70U | -0.235
U2C C27U A43C C46U | -0.0298
U2C C27U C46U A70G C71U | -0.0224
G1A U2G G6U C66U A70U C71U | -0.351
U2C C27U C66A A69G A70U | -0.119
U2C C27U A43C C46U C66U A69G A70G C71U | -0.216
U2C A43C C46U C66A A70U C71U | -0.169
U2C C27U C46U C66U A70G C71U | -0.075
U2C C27U | -0.0171
U2C C27U A43C C46U A69G | -0.0409
U2C A43C C46U A70G C71U | 0.00238
U2C C46U C66A A69G A70G C71U | -0.128
U2C A43C A69G A70U C71U | -0.32
U2C C46U C66A A70G C71U | -0.168
